From ChEMBL document CHEMBL4219066, “Identification and Mitigation of Reactive Metabolites of 2-Aminoimidazole-Containing Microsomal Prostaglandin E Synthase-1 Inhibitors Terminated Due to Clinical Drug-Induced Liver Injury” (J Med Chem, 2018)

Legend:
[1] = Drug level in human hepatocytes treated with 2-Chloro-N-(4-cyano-1H-imidazol-2-yl)-5-(pivalamidomethyl)benzamide at 2 uM after 4 hrs by LC-MS/MS analysis; assay type: ADME, cell-based, Hepatocyte
[2] = Drug level in rat hepatocytes treated with 2-Chloro-N-(4-cyano-1H-imidazol-2-yl)-5-(pivalamidomethyl)benzamide at 2 uM after 4 hrs by LC-MS/MS analysis; assay type: ADME, cell-based, Hepatocyte
[3] = Drug level in human liver microsomes treated with 2 -Chloro-N-(4,5-dimethyl-1H-imidazol-2-yl)-5-(pivalamidomethyl)benzamide at 2 uM after 0.5 hrs in presence of 1:1 ratio of unlabeled GSH and [glycine 13C2,15N]-labelled GSH by HPLC-MS analysis; assay type: ADME, microsome
Procedure, shortened: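 Glutathione-trapping incubation in human liver microsomes fortified with GSH to capture reactive intermediates. Metabolites and GSH adducts were identified by MS.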

Row | Drug metabolism [1] | Drug metabolism [2] | Drug metabolism [3] | Structure (SMILES)
1 | Metabolite_Detected | Metabolite_Detected |  | CC(C)(CO)C(=O)NCc1ccc(Cl)c(C(=O)Nc2nc(C#N)c[nH]2)c1
2 |  |  | Metabolite_Detected | Cc1[nH]c(NC(=O)c2cc(CNC(=O)C(C)(C)C)ccc2Cl)nc1CSC[C@H](NC(=O)CC[C@H](N)C(=O)O)C(=O)NCC(=O)O
